Measurements reported in ChEMBL document CHEMBL2346643, “Semisynthetic studies identify mitochondria poisons from botanical dietary supplements--geranyloxycoumarins from Aegle marmelos” (Bioorg Med Chem, 2013).
Active and inactive are the calls of the source. No cut-off for these calls is given here.

Legend:
[1] = system: T47D; assay: Inhibition of mitochondrial ETC complex 1 in human T47D cells assessed as inhibition of oxygen consumption after 5 to 10 mins by Clarke-type electrode analysis; type: cell-based
How it was run: (§1)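 For acute exposure, intact T47D cells received compound at 3, 10 or 30 μM for 5–10 min. Oxygen consumption was then measured with a Clarke-type electrode, with rotenone at 1–100 nM as control. Results are % inhibition of the untreated rate, averaged over two independent experiments with deviation from the average.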

[2] = biological target: Mitochondrial complex I (NADH dehydrogenase); assay: Inhibition of mitochondrial ETC complex 1 in human T47D cells assessed as inhibition of 1% O2-induced HIF1 activation incubated for 30 mins prior to 1% O2-challenge measured after 16 hrs by luciferase reporter assay; type: cell-based
How it was run: (§2)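 pHRE-luc reporter transfected T47D cells were exposed for 16 h to hypoxia (1% O2) or to chemical hypoxia (10 μM 1,10-phenanthroline) in the presence of compound. The highest concentration tested was 30 μM. Luciferase signal was expressed as % inhibition of the induced control. IC50 and 95% CI came from one representative concentration-response experiment run in triplicate. Cycloheximide at 10 μM served as control.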

[3] = system: T47D; assay: Antiproliferative activity against human T47D cells at 1 to 10 uM after 48 hrs by SRB assay; type: functional, cell-based
How it was run: (§3)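 T47D or MDA-MB-231 breast tumor cells were exposed to 1, 3, 10 and 30 μM for 48 h or 144 h (6 d). For the 6 d exposure, medium was replaced after 3 days with fresh medium containing compound. Stocks were 4 mM in 2-propanol, with final solvent below 0.75%. Viability was measured by sulforhodamine B and expressed as % inhibition of the untreated control: [1−(OD treated/OD control)]×100.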

[4] = system: T47D; assay: Inhibition of mitochondrial ETC complex 1 in human T47D cells assessed as inhibition of oxygen consumption at 30 uM after 5 to 10 mins by Clarke-type electrode analysis; type: cell-based; how it was run: as §1
[5] = system: MDA-MB-231; assay: Antiproliferative activity against human MDA-MB-231 cells at 1 to 10 uM after 48 hrs by SRB assay; type: functional, cell-based; how it was run: as §3
[6] = biological target: Mitochondrial complex I (NADH dehydrogenase); assay: Inhibition of mitochondrial ETC complex 1 in human T47D cells assessed as inhibition of 1,10-phenanthroline-induced HIF1 activation incubated for 30 mins prior to 1,10-phenanthroline-challenge measured after 16 hrs by luciferase reporter assay; type: cell-based; how it was run: as §2
[7] = system: T47D; assay: Inhibition of mitochondrial ETC complex 4 in human digitonin-permeabalized T47D cells assessed as inhibition of ascorbate/TMPD-initiated respiration at 10 uM after 2 hrs by Clarke-type electrode analysis in presence of antimycin A; type: cell-based
How it was run: (§4)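 T47D cells were pretreated for 2 h with 10 μM compound (rotenone control 0.01 μM), then detached, washed and permeabilized with digitonin. Substrates and inhibitors were added in sequence while O2 uptake was followed by Clarke electrode. Respiration was started with malate/pyruvate (complex I) or succinate (complex II). Antimycin A then blocked complex III, and TMPD/ascorbate re-initiated respiration via complex IV. Rates were normalized to the untreated control.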

[8] = system: T47D; assay: Inhibition of mitochondrial ETC complex 1 in human digitonin-permeabalized T47D cells assessed as inhibition of malate/pyruvate-initiated respiration at 10 uM after 2 hrs by Clarke-type electrode analysis; type: cell-based; how it was run: as §4
[9] = system: T47D; assay: Inhibition of mitochondrial ETC complex 1 in human T47D cells assessed as inhibition of oxygen consumption at 10 uM after 10 mins by Clarke-type electrode analysis; type: cell-based; how it was run: as §1
[10] = system: T47D; assay: Inhibition of mitochondrial ETC complex 1 in human T47D cells assessed as inhibition of oxygen consumption at 10 uM after 2 hrs by Clarke-type electrode analysis; type: cell-based
How it was run: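 T47D cells were pretreated with 10 μM compound, or 0.01 μM rotenone, for 2 h. Cells were then detached and washed, and the oxygen consumption rate was measured with a Clarke-type electrode. Results are % inhibition relative to untreated controls.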

[11] = system: T47D; assay: Inhibition of mitochondrial ETC complex 2 in human digitonin-permeabalized T47D cells assessed as inhibition of succinate-initiated respiration at 10 uM after 2 hrs by Clarke-type electrode analysis; type: cell-based; how it was run: as §4
[12] = system: T47D; assay: Inhibition of mitochondrial ETC complex 2 in human digitonin-permeabalized T47D cells assessed as inhibition of succinate-initiated respiration at 30 uM after 2 hrs by Clarke-type electrode analysis; type: cell-based
[13] = system: T47D; assay: Inhibition of mitochondrial ETC complex 1 in human digitonin-permeabalized T47D cells assessed as inhibition of malate/pyruvate-initiated respiration at 30 uM after 2 hrs by Clarke-type electrode analysis in presence of succinate; type: cell-based
[14] = system: T47D; assay: Inhibition of mitochondrial ETC complex 1 in human digitonin-permeabalized T47D cells assessed as inhibition of malate/pyruvate-initiated respiration at 30 uM after 2 hrs by Clarke-type electrode analysis; type: cell-based
[15] = system: T47D; assay: Inhibition of mitochondrial ETC complex 4 in human digitonin-permeabalized T47D cells assessed as inhibition of ascorbate/TMPD-initiated respiration at 30 uM after 2 hrs by Clarke-type electrode analysis in presence of antimycin A; type: cell-based
[16] = system: T47D; assay: Inhibition of mitochondrial ETC complex 1 in human digitonin-permeabalized T47D cells assessed as inhibition of malate/pyruvate-initiated respiration at 0.01 uM after 2 hrs by Clarke-type electrode analysis; type: cell-based
How it was run: (§5)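 After 2 h pretreatment (rotenone 0.01 μM; test agents 10 μM), cells were detached and permeabilised with digitonin. Additions made in sequence: malate/pyruvate (complex I) or succinate (complex II), antimycin A to block complex III, then TMPD/ascorbate (complex IV) to restart respiration. Clark-electrode O2 consumption slopes were normalised to untreated control.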

[17] = system: T47D; assay: Inhibition of mitochondrial ETC complex 1 in human T47D cells assessed as inhibition of oxygen consumption at 0.01 uM after 2 hrs by Clarke-type electrode analysis; type: cell-based
How it was run: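 T47D cells treated 2 h in culture dishes with compound (10 μM; rotenone 0.01 μM), then detached and washed. O2 consumption measured with a Clark-type electrode. Value is % inhibition versus untreated control.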

[18] = system: T47D; assay: Inhibition of mitochondrial ETC complex 2 in human digitonin-permeabalized T47D cells assessed as inhibition of succinate-initiated respiration at 0.01 uM after 2 hrs by Clarke-type electrode analysis; type: cell-based; how it was run: as §5
[19] = system: T47D; assay: Inhibition of mitochondrial ETC complex 4 in human digitonin-permeabalized T47D cells assessed as inhibition of ascorbate/TMPD-initiated respiration at 0.01 uM after 2 hrs by Clarke-type electrode analysis in presence of antimycin A; type: cell-based; how it was run: as §5
[20] = system: T47D; assay: Inhibition of mitochondrial ETC complex 1 in human T47D cells assessed as inhibition of oxygen consumption at 0.01 uM after 10 mins by Clarke-type electrode analysis; type: cell-based
How it was run: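 Intact T47D cells; O2 consumption read on a Clark-type electrode after acute (5–10 min) compound exposure. Value is % inhibition of O2 consumption rate versus untreated control. Rotenone reference tested at 1, 10 and 100 nM. Mean of two independent experiments.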

[21] = system: T47D; assay: Antiproliferative activity against human T47D cells at 10 uM after 48 hrs by SRB assay; type: functional, cell-based
How it was run: (§6)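 Cells exposed 48 h to compounds at 1, 3, 10 and 30 μM (pure compounds from 4 mM 2-propanol stocks, final solvent <0.75%). Viability read by sulforhodamine B staining. Value is % inhibition versus untreated control, [1-(OD treated/OD control)]×100. Cycloheximide 10 μM and rotenone 1 and 10 nM served as controls.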

[22] = system: MDA-MB-231; assay: Antiproliferative activity against human MDA-MB-231 cells at 10 uM after 48 hrs by SRB assay; type: functional, cell-based; how it was run: as §6

Row | SMILES | inhibition [1] | IC50 [2] | Activity [3] | inhibition [4] | Activity [5] | IC50 [6] | also measured
1 | COC(C)(C)[C@H](O)CC/C(C)=C/COc1ccc2ccc(=O)oc2c1 | Dose-dependent effect | 19.3 µM | Active | 30% | Active | > 30 µM | 
2 | C=C(C)[C@H](O)CC/C(C)=C/COc1ccc2ccc(=O)oc2c1 | Dose-dependent effect | 10.4 µM | Active | 30% | Active | 21.8 µM | inhibition [7]: inactive; inhibition [8]: 16%; inhibition [9]: 27%; inhibition [10]: 31%; inhibition [11]: 16%
3 | C/C(=C\COc1ccc2ccc(=O)oc2c1)CC[C@@H](O)C(C)(C)Cl | Dose-dependent effect | 16.7 µM | Active | 30% | Active | 11.1 µM | inhibition [12]: inactive; inhibition [13]: inactive; inhibition [14]: Active; inhibition [15]: inactive
4 | COc1cc2ccc(=O)oc2cc1OC/C=C(\C)CCC=C(C)C | Dose-dependent effect | 17.5 µM | Active | 30% | Active | 24.2 µM | 
5 | C=C(C)[C@H]1Cc2c(ccc3c2O[C@@H]2COc4cc(OC)c(OC)cc4[C@@H]2C3=O)O1 |  |  |  |  |  |  | inhibition [16]: 75%; inhibition [17]: 68%; inhibition [18]: 18%; inhibition [19]: inactive; inhibition [20]: 21%
6 | C[C@@H]1C[C@@H]([C@H](O)CC2CC(=O)NC(=O)C2)C(=O)[C@@H](C)C1 |  |  |  |  |  |  | Activity [21]: Active; Activity [22]: Active
7 | COc1cc(C[C@H]2CO[C@H](c3ccc(O)c(OC)c3)[C@H]2COC(=O)CC(C)C)ccc1O [(+)-9'-ISOVALEROXYLARICIRESINOL] |  | 9.1 µM |  | inactive |  | 4.9 µM | 
